Screening results deposited in PubChem BioAssay by The Scripps Research Institute Molecular Screening Center.
Rows were chosen to be rich in hits. Some 3.5% of all compounds tested hit in one or more screens of this group.
PRMT1 inh = PRMT1 methyltransferase inhibitors, primary screen, biochemical, fluorescence polarization | Protein arginine N-methyltransferase 1 (Homo sapiens), Q99873 | recombinant PRMT1, activity-based probe fluorescence polarization | inhibition, % at 2.79 µM | actives 1.3% (n = 370,000);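 active = inhibition above about 21% made by adding two undisclosed values, limit read from the data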
Target sequence (Q99873 whole entry, looked up): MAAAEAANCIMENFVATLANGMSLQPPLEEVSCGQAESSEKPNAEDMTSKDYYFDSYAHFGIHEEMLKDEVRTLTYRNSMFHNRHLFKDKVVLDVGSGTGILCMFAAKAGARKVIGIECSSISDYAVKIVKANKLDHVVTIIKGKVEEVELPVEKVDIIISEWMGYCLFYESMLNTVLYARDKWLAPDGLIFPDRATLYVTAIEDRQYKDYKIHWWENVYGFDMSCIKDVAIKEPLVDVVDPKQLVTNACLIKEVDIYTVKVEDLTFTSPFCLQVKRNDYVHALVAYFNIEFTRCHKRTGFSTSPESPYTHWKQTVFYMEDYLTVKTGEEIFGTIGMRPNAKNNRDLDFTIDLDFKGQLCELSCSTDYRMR
mABHD4 FP = ABHD4 inhibitors, primary screen, biochemical, fluorescence polarization, mouse. (Lyso)-N-acylphosphatidylethanolamine lipase (Mus musculus), Q8VD66. purified mABHD4, FP-Rh probe fluorescence polarization. inhibition, % at 8.92 µM. actives 0.54% (n = 370,000). AID 720543, 2013;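 active = inhibition exceeding the mean over every tested compound plus 3 SD, cut at about 30% in these data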;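 also: 0% = plate median of compound wells and 100% = S159A mutant with DMSO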
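System: mouse ABHD4 enzyme, wild type / Medium: HEPES pH 7.0, NaCl, Pluronic buffer / Reagent: FP-Rh activity-based fluorescent probe / Control set: S159A mutant high control, sample median low control / Detection: fluorescence polarization with parallel and perpendicular emission, 525/598 nm / Schedule: 45 min + 60 min at 25 °C / Compound dosing: 8.92 µM, single dose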
TCR-CD3 inh = inhibitors of human TCR-CD3 interaction, primary screen, biochemical, fluorescence, TAMRA-labeled TCR probe; actives 0.37% (n = 360,000); AID 651800, 2012; inhibition, % at 9.4 µM; in the data active = inhibition above about 19%;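 also: recombinant mutant TCR 2C K166C tagged with TAMRA read by polarization; 0% = receptor in buffer alone and 100% = receptor with positive control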
SIAE inh = human SIAE inhibitors, primary screen, biochemical, fluorescence polarization, FP-Rh probe, 1536-well HTS. SIAE FP-Rh probe binding. inhibition, % at 9.66 µM. Sialate O-acetylesterase (Homo sapiens), Q9HAT2. actives 0.69% (n = 370,000);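 active = inhibition above a cutoff: mean of compounds within the control limits plus 3 SD of those, cut at about 17% in these data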;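 also: 0% = plate median of compound wells and 100% = probe without SIAE protein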
rCAG RNA binder = binders of r(CAG) RNA repeats, primary screen, biochemical, fluorescence; actives 1.3% (n = 370,000); r(CAG) RNA repeat, TO-PRO-1 dye displacement fluorescence; AID 651821, 2012; inhibition, % at 3 µM;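 active = inhibition above the plate cutoff, the mean of all test compounds on that plate plus 3 SD, cut at about 35% in these data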;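 also: 0% = DMSO alone and 100% = 100 µM mitoxantrone as full dye displacement; higher means more dye released from RNA so lower well fluorescence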
HTRA1 inh = HTRA1 serine protease inhibitors, primary screen, biochemical, fluorescence polarization, HTS; Q92743; recombinant HTRA1, FP-rhodamine activity-based probe; inhibition, % at 5.96 µM; actives 0.5% (n = 340,000); in the data active = inhibition above about 36%;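 also: 0% = enzyme with DMSO and 100% = wells lacking enzyme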
rCAG binder conf = small molecules binding CAG repeat RNA – biochemical, fluorescence, confirmation; shares compounds with rCAG RNA binder; r(CAG) RNA repeat, TO-PRO-1 dye displacement fluorescence; inhibition, % at 3 µM; actives 70% (n = 4,300); AID 652065, 2013;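 active = inhibition above a per-plate cutoff, the mean inhibition of sample wells plus 3 SD, cut at about 35% in these data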;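 also: loss of TO-PRO-1 fluorescence as compound displaces dye from 1x1 AA loop RNA; 0% = DMSO only wells and 100% = 100 µM mitoxantrone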
DNA CAG counter = displacement of TO-PRO-1 from CAG DNA duplex, counter-screen for rCAG RNA repeat binder project, biochemical, fluorescence, TO-PRO-1 dye, d(CAG) DNA oligo | AID 652068, 2013 | shares compounds with rCAG RNA binder | d(CAG) DNA oligo TO-PRO-1 dye displacement | inhibition, % at 3 µM | actives 94% (n = 4,300);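 active = inhibition above its plate's cutoff, the mean test-well inhibition plus 3 SD, cut at about 4.8% in these data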;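 also: 0% = DNA dye mix with DMSO and 100% = 100 µM mitoxantrone; hits displace the dye from DNA and so lower well fluorescence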
Numbers without * were called inactive; / = not tested or not shown.

SMILES | PRMT1 inh | mABHD4 FP | TCR-CD3 inh | SIAE inh | rCAG RNA binder | HTRA1 inh | rCAG binder conf | DNA CAG counter
Cc1cc(C)cc(N(CC(=O)Nc2ccc(C(F)(F)F)cc2)S(=O)(=O)c2c(C)[nH]c(=O)[nH]c2=O)c1 | 3 | -20 | -2 | -21 | 49* | -29 | 52* | 16*
COC(=O)[C@]12C[C@H](CC(=O)NCC34CC5CC(CC(C5)C3)C4)C(=O)N(Cc3ccco3)C1=C[C@H](C(C)(C)C)O[C@@H]2C | 3 | -4 | / | -6 | 5 | / | / | /
CCCCNC(=O)C[C@@H]1C(=O)N(Cc2ccc(OC)cc2)/C2=C/CCCCC[C@@]21C(=O)OCC | -3 | -3 | / | -3 | 1 | / | / | /
CCC(=O)NC(NC(=S)Nc1ccc(S(N)(=O)=O)cc1)C(Cl)(Cl)Cl (stereo unspecified) | 1 | 4 | 2 | 6 | 53* | 5 | 4 | 1
O=C(N[C@H](Cc1ccc(Cl)cc1)C(=O)O)OCC1c2ccccc2-c2ccccc21 | 0 | -2 | -1 | -5 | 40* | -10 | 66* | 24*
CC1CCCC(C)N1C(=O)COC(=O)/C=C/c1ccc(Br)o1 (stereo unspecified) | 9 | 5 | -1 | 4 | 5 | 5 | / | /
CCCC1CCC2(CC1)CCC2OC(=S)Nc1cccc(I)c1 (stereo unspecified) | -5 | -15 | / | -2 | / | / | / | /
CCC[C@H]1[C@@H](NCC2CCCCC2)CC[C@@]23CCCN2C(=O)CCC[C@@H]13 | -3 | -1 | / | -3 | / | / | / | /
CCOC(=O)c1cccc(-c2cc(C(=O)OC)c3n(c2=O)CCC3)c1 | -3 | -3 | / | 0 | -1 | / | / | /
CCOC(=O)c1ccc(S(=O)(=O)Nc2nc3cc(S(=O)(=O)NC4=NCCCCC4)ccc3s2)cc1 | 41* | -3 | -4 | -1 | 59* | -10 | 56* | 23*
C=CCSc1nnc(NC(=O)c2cccc(S(=O)(=O)N(C)c3ccccc3)c2)s1 | -1 | -7 | 3 | -7 | 48* | -10 | 44* | 14*
CCc1ccc(OC(=O)Nc2ccccc2)cc1 | 1 | -1 | 11 | -2 | -2 | -3 | / | /
Cc1ccc(C(=O)Nc2ccccc2C(=O)NC(Cc2c[nH]c3ccccc23)C(=O)O)cc1 (stereo unspecified) | 7 | 5 | -4 | -12 | 61* | -36 | 63* | 24*
Cc1ccc(C2=CCN(C)C(=O)N2c2ccc([N+](=O)[O-])cc2)cc1 | 11 | 4 | / | 0 | 6 | / | / | /
CCOC(=O)c1ccc(NC(=S)NNC(=O)c2cc(-c3cccnc3)nc3ccccc23)cc1 | -5 | 21 | -6 | 7 | 78* | -6 | 80* | 37*
CCOc1cc(/C=N/NC(=O)C(N)=O)cc(Br)c1O | -1 | 0 | 4 | 2 | 36* | 2 | 1 | 0
CCCCCCCCCC(=O)N1c2ccccc2NC(=O)C1CC(=O)Nc1ccc(C(=O)O)cc1 (stereo unspecified) | 1 | -57 | 7 | -1 | 74* | -22 | 70* | 30*
COc1ccc(Cn2cc(CN3[C@H](CC(C)C)COc4cc(Br)ccc4S3(=O)=O)nn2)cc1 | -5 | -3 | / | 1 | 4 | / | / | /
Cc1ccc(O)c(CNc2cccc3cccnc23)c1 | -1 | 7 | -6 | 4 | 3 | 22 | / | /
Cc1ccc(OCCSc2nc3ccccc3n2CC(=O)O)cc1 | 2 | -6 | -6 | 3 | 11 | 3 | / | /
CCOc1ccc(NC(=O)c2ccccc2NS(=O)(=O)c2ccc(F)cc2)c([N+](=O)[O-])c1 | -3 | -7 | 6 | -3 | 72* | -14 | 73* | 36*
O=C(NC(Cc1c[nH]c2ccccc12)C(=O)O)OCC1c2ccccc2-c2ccccc21 (stereo unspecified) | -2 | -12 | -3 | 2 | 69* | / | 59* | 18*
